From ChEMBL document CHEMBL5712901, “DOT1L inhibition blocks multiple myeloma cell proliferation by suppressing IRF4-MYC signaling” (2019)
Active and inactive are the calls of the source.

Legend:
MM1.S [1] = assay: Upregulation of IFN in human MM1.S cells assessed as increase in IFI44 gene at 1 uM for 6 days by qRT-PCR analysis; format: functional, cell-based; conditions: time 6.0 day
RPMI-8226 [2] = assay: Upregulation of ANTXR2 gene in human RPMI-8226 cells at 1 uM for 6 days by; format: functional, cell-based; conditions: time 6.0 day
RPMI-8226 [3] = assay: Upregulation of CFH gene in human RPMI-8226 cells at 1 uM for 6 days by; format: functional, cell-based; conditions: time 6.0 day
RPMI-8226 [4] = assay: Upregulation of CTSH gene in human RPMI-8226 cells at 1 uM for 6 days by; format: functional, cell-based; conditions: time 6.0 day
Summary of the method: (§1)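 Human myeloma lines RPMI-8226 and MM.1S exposed to 1 μM DOT1L inhibitor, or DMSO, for 6 days. Whole-genome expression profiled on gene expression microarray.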

RPMI-8226 [5] = assay: Upregulation of CXCL12 gene in human RPMI-8226 cells at 1 uM for 6 days by; format: functional, cell-based; conditions: time 6.0 day; summary of the method: as §1
RPMI-8226 [6] = assay: Upregulation of DDIT4L gene in human RPMI-8226 cells at 1 uM for 6 days by; format: functional, cell-based; conditions: time 6.0 day; summary of the method: as §1
RPMI-8226 [7] = assay: Upregulation of ENC1 gene in human RPMI-8226 cells at 1 uM for 6 days by; format: functional, cell-based; conditions: time 6.0 day; summary of the method: as §1
RPMI-8226 [8] = assay: Upregulation of GNAI1 gene in human RPMI-8226 cells at 1 uM for 6 days by; format: functional, cell-based; conditions: time 6.0 day; summary of the method: as §1
RPMI-8226 [9] = assay: Upregulation of HLA-DPB1 gene in human RPMI-8226 cells at 1 uM for 6 days by; format: functional, cell-based; conditions: time 6.0 day
RPMI-8226 [10] = assay: Upregulation of HLA-DQB1 gene in human RPMI-8226 cells at 1 uM for 6 days by; format: functional, cell-based; conditions: time 6.0 day
RPMI-8226 [11] = assay: Upregulation of HLA-DRB1 gene in human RPMI-8226 cells at 1 uM for 6 days by; format: functional, cell-based; conditions: time 6.0 day
RPMI-8226 [12] = assay: Upregulation of IFIT1 gene in human RPMI-8226 cells at 1 uM for 6 days by; format: functional, cell-based; conditions: time 6.0 day
RPMI-8226 [13] = assay: Upregulation of IFITM1 gene in human RPMI-8226 cells at 1 uM for 6 days by; format: functional, cell-based; conditions: time 6.0 day
RPMI-8226 [14] = assay: Upregulation of IL1RAP gene in human RPMI-8226 cells at 1 uM for 6 days by; format: functional, cell-based; conditions: time 6.0 day
RPMI-8226 [15] = assay: Upregulation of MILR1 gene in human RPMI-8226 cells at 1 uM for 6 days by; format: functional, cell-based; conditions: time 6.0 day
RPMI-8226 [16] = assay: Upregulation of MS4A4A gene in human RPMI-8226 cells at 1 uM for 6 days by; format: functional, cell-based; conditions: time 6.0 day
RPMI-8226 [17] = assay: Upregulation of RIMBP3 gene in human RPMI-8226 cells at 1 uM for 6 days by; format: functional, cell-based; conditions: time 6.0 day
MM1.S [18] = assay: Upregulation of CHRNA6 gene in human MM1.S cells at 1 uM for 6 days by; format: functional, cell-based; conditions: time 6.0 day
MM1.S [19] = assay: Upregulation of CLIP2 gene in human MM1.S cells at 1 uM for 6 days by; format: functional, cell-based; conditions: time 6.0 day; summary of the method: as §1
MM1.S [20] = assay: Upregulation of EMILIN2 gene in human MM1.S cells at 1 uM for 6 days by; format: functional, cell-based; conditions: time 6.0 day; summary of the method: as §1
MM1.S [21] = assay: Upregulation of ENC1 gene in human MM1.S cells at 1 uM for 6 days by; format: functional, cell-based; conditions: time 6.0 day; summary of the method: as §1
MM1.S [22] = assay: Upregulation of FZD1 gene in human MM1.S cells at 1 uM for 6 days by; format: functional, cell-based; conditions: time 6.0 day; summary of the method: as §1
MM1.S [23] = assay: Upregulation of GPD2 gene in human MM1.S cells at 1 uM for 6 days by; format: functional, cell-based; conditions: time 6.0 day; summary of the method: as §1
MM1.S [24] = assay: Upregulation of GRHL3 gene in human MM1.S cells at 1 uM for 6 days by; format: functional, cell-based; conditions: time 6.0 day; summary of the method: as §1
MM1.S [25] = assay: Upregulation of IFITM3 gene in human MM1.S cells at 1 uM for 6 days by; format: functional, cell-based; conditions: time 6.0 day
MM1.S [26] = assay: Upregulation of LRRC56 gene in human MM1.S cells at 1 uM for 6 days by; format: functional, cell-based; conditions: time 6.0 day
MM1.S [27] = assay: Upregulation of NOG gene in human MM1.S cells at 1 uM for 6 days by; format: functional, cell-based; conditions: time 6.0 day
MM1.S [28] = assay: Upregulation of NRIP1 gene in human MM1.S cells at 1 uM for 6 days by; format: functional, cell-based; conditions: time 6.0 day
MM1.S [29] = assay: Upregulation of PARP8 gene in human MM1.S cells at 1 uM for 6 days by; format: functional, cell-based; conditions: time 6.0 day
MM1.S [30] = assay: Upregulation of RAB37 gene in human MM1.S cells at 1 uM for 6 days by; format: functional, cell-based; conditions: time 6.0 day
MM1.S [31] = assay: Upregulation of SAP30L gene in human MM1.S cells at 1 uM for 6 days by; format: functional, cell-based; conditions: time 6.0 day
MM1.S [32] = assay: Upregulation of SMIM14 gene in human MM1.S cells at 1 uM for 6 days by; format: functional, cell-based; conditions: time 6.0 day
MM1.S [33] = assay: Upregulation of TLE1 gene in human MM1.S cells at 1 uM for 6 days by; format: functional, cell-based; conditions: time 6.0 day
MM1.S [34] = assay: Upregulation of XKR3 gene in human MM1.S cells at 1 uM for 6 days by; format: functional, cell-based; conditions: time 6.0 day
RPMI-8226 [35] = assay: Effect on human RPMI-8226 cells assessed as change in Myc mRNA level at 1 uM for 6 days by qRT-PCR analysis; conditions: time 6.0 day
RPMI-8226 [36] = assay: Effect on human RPMI-8226 cells assessed as change in IRF4 mRNA level at 1 uM for 6 days by qRT-PCR analysis; conditions: time 6.0 day
RPMI-8226 [37] = assay: Antiproliferative activity against human RPMI-8226 cells treated 3 days at 1 uM; format: functional, cell-based; conditions: time 3.0 day
Summary of the method: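 Cell lines in 6-well plates, 2 × 10^4 to 8 × 10^5 cells/well, exposed to DOT1L inhibitor at 0.25-1 μM or DMSO, with medium and drug refreshed every 3 days. Viability read with Cell Counting Kit-8 on a microplate reader. Values normalized to untreated cells; mean of 3 replications ± SEM.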

MM1.S [38] = assay: Induction of apoptosis in human MM1.S cells assessed as necrotic cells at 1 uM for 6 days by annexin-V based propidium iodide staining based flow cytometric analysis (reference value: 1.8%); format: functional; conditions: time 6 day
MM1.S [39] = assay: Induction of apoptosis in human MM1.S cells assessed as late apoptotic cells at 1 uM for 3 days by annexin-V based propidium iodide staining based flow cytometric analysis (reference value: 0.15%); format: functional; conditions: time 3 day
MM1.S [40] = assay: Effect on human MM1.S cells assessed as change in PRDM1 mRNA level at 1 uM for 3 days by ChIP-qPCR analysis; format: functional, cell-based; conditions: time 3.0 day
Summary of the method: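 ChIP-qPCR for H3K79me2 at IRF4-MYC signaling genes after 1 μM inhibitor or DMSO for 3 days. Signal normalized to input DNA. An intergenic region 28 kb upstream of KLF2 served as negative control. Mean of 3 replications ± SEM.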

RPMI-8226 [41] = assay: Upregulation of IFN in human RPMI-8226 cells assessed as increase in IFIT1 gene at 1 uM for 6 days by qRT-PCR analysis; format: functional, cell-based; conditions: time 6.0 day
MM1.S [42] = assay: Upregulation of IFN in human MM1.S cells assessed as increase in ISG15 gene at 1 uM for 6 days by qRT-PCR analysis; format: functional, cell-based; conditions: time 6.0 day
MM1.S [43] = assay: Upregulation of IFN in human MM1.S cells assessed as increase in IFI44 gene at 1 uM for 6 days by qRT-PCR analysis; conditions: time 6.0 day
RPMI-8226 [44] = assay: Upregulation of IFN in human RPMI-8226 cells assessed as increase in IFITM1 gene at 1 uM for 6 days by qRT-PCR analysis; conditions: time 6.0 day

Measured: Activity

CC(C)N(CCCNC(=O)Nc1ccc(C(C)(C)C)cc1)C[C@H]1O[C@@H](n2cc(Br)c3c(N)ncnc32)[C@H](O)[C@@H]1O
active: MM1.S [1] | RPMI-8226 [2] | RPMI-8226 [3] | RPMI-8226 [4] | RPMI-8226 [5] | RPMI-8226 [6] | RPMI-8226 [7] | RPMI-8226 [8] | RPMI-8226 [9] | RPMI-8226 [10] | RPMI-8226 [11] | RPMI-8226 [12] | RPMI-8226 [13] | RPMI-8226 [14] | RPMI-8226 [15] | RPMI-8226 [16] | RPMI-8226 [17] | MM1.S [18] | MM1.S [19] | MM1.S [20] | MM1.S [21] | MM1.S [22] | MM1.S [23] | MM1.S [24] | MM1.S [25] | MM1.S [26] | MM1.S [27] | MM1.S [28] | MM1.S [29] | MM1.S [30] | MM1.S [31] | MM1.S [32] | MM1.S [33] | MM1.S [34] | RPMI-8226 [35] | RPMI-8226 [36]

CC(C)N(C[C@H]1O[C@@H](n2cnc3c(N)ncnc32)[C@H](O)[C@@H]1O)[C@H]1C[C@@H](CCc2nc3cc(C(C)(C)C)ccc3[nH]2)C1 [PINOMETOSTAT]
2.47%: MM1.S [38]
0.083%: MM1.S [39]
active: RPMI-8226 [37] | MM1.S [40] | RPMI-8226 [41] | MM1.S [42] | MM1.S [43] | RPMI-8226 [44]
